Results on three compounds are retold here after ChEMBL document CHEMBL3526133, “Identifying a selective substrate and inhibitor pair for the evaluation of CYP2J2 activity” (Drug Metab Dispos, 2012).

In series [1] the target is T1, Cytochrome P450 2J2 (Homo sapiens, UniProt P51589).
T1 sequence (P51589 whole entry): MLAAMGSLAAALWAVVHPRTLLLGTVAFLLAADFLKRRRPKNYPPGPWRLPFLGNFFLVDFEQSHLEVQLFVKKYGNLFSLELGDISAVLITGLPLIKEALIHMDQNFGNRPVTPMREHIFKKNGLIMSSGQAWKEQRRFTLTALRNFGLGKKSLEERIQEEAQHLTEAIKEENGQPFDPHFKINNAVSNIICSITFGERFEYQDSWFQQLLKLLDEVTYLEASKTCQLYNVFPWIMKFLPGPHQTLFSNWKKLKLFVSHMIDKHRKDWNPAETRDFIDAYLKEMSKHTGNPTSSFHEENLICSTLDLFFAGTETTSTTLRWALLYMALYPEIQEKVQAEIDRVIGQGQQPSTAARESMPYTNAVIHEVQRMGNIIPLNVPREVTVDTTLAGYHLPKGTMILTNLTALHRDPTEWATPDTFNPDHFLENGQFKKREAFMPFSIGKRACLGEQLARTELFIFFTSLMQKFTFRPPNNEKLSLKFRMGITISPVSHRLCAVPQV
Kind of series: Drug metabolism assessed as recombinant CYP2J2 (unknown origin)-mediated compound formation treated with amiodarone at 1 uM after 5 to 45 mins by LC-MS/MS analysis. It is filed as ADME. Conditions: recombinant enzyme. The method, boiled down:
(§1)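 Preincubated, then started with NADPH-regenerating system (1 mM NADPH final). Aliquots taken at 0, 5, 10, 20, 30, 45 min and quenched in acetonitrile with internal standard. No-NADPH controls included. Products measured by LC-MS/MS.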

Series [2] addresses Cytochrome P450 3A4 (Homo sapiens, UniProt P08684). The series is described as follows: Drug metabolism assessed as recombinant CYP3A4 (unknown origin)-mediated compound formation treated with amiodarone at 1 uM after 5 to 45 mins by LC-MS/MS analysis. It counts as ADME. Conditions: recombinant enzyme. The gist of the method:
as §1

Series [3] is described as follows: Retention time in potassium phosphate buffer treated with amiodarone hydrochloride at 30 uM by HPLC analysis. It is filed as physicochemical.
For series [4], the target named is T1, Cytochrome P450 2J2. Kind of series: Drug metabolism in human liver microsomes assessed as CYP2J2-mediated compound formation treated with amiodarone at 1 uM after 5 to 45 mins by LC-MS/MS analysis. It counts as ADME. (In general: Liver microsomes are a subcellular fraction often used to study metabolism.)
For series [5], the target named is T2, CYP2J2 (Homo sapiens, UniProt P51589).
T2 sequence (P51589 whole entry): T1 sequence (P51589 whole entry)
The series is described as follows: in vitro. The conditions noted are these: recombinant enzyme.

Series [6] concerns the target T2, CYP2J2. The series is described as follows: in vitro.
Series [7] deals with T3, CYP2C8 (Homo sapiens, UniProt P10632).
T3 sequence (P10632 whole entry): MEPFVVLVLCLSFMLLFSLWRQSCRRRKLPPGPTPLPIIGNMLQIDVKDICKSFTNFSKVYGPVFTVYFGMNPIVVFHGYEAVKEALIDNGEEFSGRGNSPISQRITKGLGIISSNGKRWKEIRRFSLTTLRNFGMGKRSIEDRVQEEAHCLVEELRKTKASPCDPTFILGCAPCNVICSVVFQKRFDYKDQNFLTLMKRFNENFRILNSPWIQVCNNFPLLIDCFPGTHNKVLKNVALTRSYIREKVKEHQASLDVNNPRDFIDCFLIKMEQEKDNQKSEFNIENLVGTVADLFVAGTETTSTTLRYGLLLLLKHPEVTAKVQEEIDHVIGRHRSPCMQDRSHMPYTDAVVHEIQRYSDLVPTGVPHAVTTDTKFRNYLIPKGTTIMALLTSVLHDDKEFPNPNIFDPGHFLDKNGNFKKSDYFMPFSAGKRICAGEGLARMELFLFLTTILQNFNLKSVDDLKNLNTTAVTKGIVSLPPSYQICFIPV
The series is described as follows: in vitro. Conditions: human liver microsomes, probe paclitaxel (metabolite formation).

Series [8] concerns the target T4, Cytochrome P450 1A2 (Homo sapiens, UniProt P05177).
T4 sequence (P05177 whole entry): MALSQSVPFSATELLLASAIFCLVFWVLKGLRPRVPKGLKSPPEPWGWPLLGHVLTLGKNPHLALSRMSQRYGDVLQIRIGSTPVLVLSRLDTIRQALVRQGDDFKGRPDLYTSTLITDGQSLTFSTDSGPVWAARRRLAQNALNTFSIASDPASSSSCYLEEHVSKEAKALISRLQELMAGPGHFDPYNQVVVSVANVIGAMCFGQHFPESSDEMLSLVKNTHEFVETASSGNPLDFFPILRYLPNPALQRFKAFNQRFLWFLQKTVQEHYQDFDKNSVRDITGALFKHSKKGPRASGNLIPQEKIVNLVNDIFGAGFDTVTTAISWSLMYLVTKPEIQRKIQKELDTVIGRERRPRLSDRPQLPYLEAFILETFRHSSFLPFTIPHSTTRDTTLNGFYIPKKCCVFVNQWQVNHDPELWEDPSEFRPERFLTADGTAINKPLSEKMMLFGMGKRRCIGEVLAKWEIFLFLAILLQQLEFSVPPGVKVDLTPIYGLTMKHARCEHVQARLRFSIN

For series [9], the target named is CYP2C19 (Homo sapiens, UniProt P33261). Kind of series: Inhibition of CYP2C19-mediated S-mephenytoin metabolite formation in human liver microsomes at 0.3 uM after 8 mins by LC-MS/MS analysis relative to control. The conditions noted are these: probe S-mephenytoin (metabolite formation). It is filed as ADME. The gist of the method: (§2)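 Pooled HLM with probe cocktail: phenacetin 10 µM, paclitaxel 5 µM, diclofenac 5 µM, S-mephenytoin 40 µM, dextromethorphan 5 µM, midazolam 2 µM. […] Preincubated 15 min, then started with NADPH-regenerating system (1 mM NADPH). Reaction run 8 min, quenched in acetonitrile with internal standard. Metabolites measured by LC-MS/MS; % inhibition given as mean ± S.D.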
Chain of CYP2C19 (P33261 whole entry): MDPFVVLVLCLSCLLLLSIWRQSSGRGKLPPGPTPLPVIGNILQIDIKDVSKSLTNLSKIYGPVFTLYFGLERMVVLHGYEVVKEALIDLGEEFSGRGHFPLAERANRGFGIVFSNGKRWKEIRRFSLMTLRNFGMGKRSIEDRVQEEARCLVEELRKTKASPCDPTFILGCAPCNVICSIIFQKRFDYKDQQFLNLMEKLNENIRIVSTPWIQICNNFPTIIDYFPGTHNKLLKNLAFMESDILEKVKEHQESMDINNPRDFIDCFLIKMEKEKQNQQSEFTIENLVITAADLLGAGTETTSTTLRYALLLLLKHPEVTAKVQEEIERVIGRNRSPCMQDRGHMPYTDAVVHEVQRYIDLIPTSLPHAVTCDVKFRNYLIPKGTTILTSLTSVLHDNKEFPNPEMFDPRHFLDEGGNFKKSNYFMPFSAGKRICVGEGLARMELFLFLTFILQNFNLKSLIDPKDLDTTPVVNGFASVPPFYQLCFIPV

The target of series [10] is Cytochrome P450 2C9 (Homo sapiens, UniProt P11712).
Chain of Cytochrome P450 2C9 (P11712 whole entry): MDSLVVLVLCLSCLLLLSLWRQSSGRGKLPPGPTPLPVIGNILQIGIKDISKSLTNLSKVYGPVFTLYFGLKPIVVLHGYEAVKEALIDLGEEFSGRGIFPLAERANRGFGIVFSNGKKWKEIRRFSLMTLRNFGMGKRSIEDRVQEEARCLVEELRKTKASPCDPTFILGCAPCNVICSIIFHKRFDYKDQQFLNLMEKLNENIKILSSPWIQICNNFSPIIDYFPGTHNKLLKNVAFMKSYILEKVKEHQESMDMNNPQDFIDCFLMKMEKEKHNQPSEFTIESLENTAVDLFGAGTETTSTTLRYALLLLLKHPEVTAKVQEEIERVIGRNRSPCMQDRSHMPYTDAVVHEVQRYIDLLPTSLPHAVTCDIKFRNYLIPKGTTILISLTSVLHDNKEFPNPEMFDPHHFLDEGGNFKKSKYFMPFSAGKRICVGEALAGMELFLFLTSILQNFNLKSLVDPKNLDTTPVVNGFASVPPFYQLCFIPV
Series [11] has as its target CYP2C9 (Homo sapiens, UniProt P11712). Kind of series: Inhibition of CYP2C9-mediated diclofenac metabolite formation in human liver microsomes at 0.3 uM after 8 mins by LC-MS/MS analysis relative to control. It counts as ADME. Conditions: probe diclofenac (metabolite formation). The method, boiled down: as §2
Series [12] concerns the target T5, Cytochrome P450 2C8 (Homo sapiens, UniProt P10632).
T5 sequence (P10632 whole entry): T3 sequence (P10632 whole entry)

Series [13] concerns the target T1, Cytochrome P450 2J2. Kind of series: Drug metabolism in human liver microsomes assessed as CYP2J2-mediated astemizole O-demethylation measured per pmol protein at 0.3 uM after 5 mins by LC-MS/MS analysis. It is filed as ADME.
Series [14] has as its target CYP3A4 (Homo sapiens, UniProt P08684). Kind of series: Inhibition of CYP3A4-mediated midazolam metabolite formation in human liver microsomes at 0.3 uM after 8 mins by LC-MS/MS analysis relative to control. It counts as ADME. The conditions noted are these: probe midazolam (metabolite formation). The gist of the method:
as §2

Series [15] addresses T6, CYP1A2 (Homo sapiens, UniProt P05177).
T6 sequence (P05177 whole entry): T4 sequence (P05177 whole entry)
Kind of series: Inhibition of CYP1A2-mediated phenacetin metabolite formation in human liver microsomes at 0.3 uM after 8 mins by LC-MS/MS analysis relative to control. Conditions: probe phenacetin (metabolite formation). It is filed as ADME. The gist of the method: as §2

The target of series [16] is T3, CYP2C8. Kind of series: Inhibition of CYP2C8-mediated paclitaxel metabolite formation in human liver microsomes at 0.3 uM after 8 mins by LC-MS/MS analysis relative to control. It counts as ADME. Conditions: probe paclitaxel (metabolite formation). The gist of the method:
as §2

For series [17], the target named is Cytochrome P450 2D6 (Homo sapiens, UniProt P10635).
Chain of Cytochrome P450 2D6 (P10635 whole entry): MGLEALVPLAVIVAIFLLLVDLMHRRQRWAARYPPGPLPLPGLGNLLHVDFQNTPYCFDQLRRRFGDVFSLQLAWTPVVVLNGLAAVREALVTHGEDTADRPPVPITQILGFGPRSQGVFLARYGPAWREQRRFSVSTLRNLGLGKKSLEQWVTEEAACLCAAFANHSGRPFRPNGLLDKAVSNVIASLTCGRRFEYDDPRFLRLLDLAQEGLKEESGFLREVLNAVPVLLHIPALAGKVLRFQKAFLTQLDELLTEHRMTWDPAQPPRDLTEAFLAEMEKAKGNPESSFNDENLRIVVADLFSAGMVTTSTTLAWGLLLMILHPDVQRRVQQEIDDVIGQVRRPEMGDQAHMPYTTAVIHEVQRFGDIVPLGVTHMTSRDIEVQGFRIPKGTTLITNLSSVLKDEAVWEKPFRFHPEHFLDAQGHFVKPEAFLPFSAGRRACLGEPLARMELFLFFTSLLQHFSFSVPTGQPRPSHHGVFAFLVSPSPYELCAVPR
Series [18] deals with CYP2D6 (Homo sapiens, UniProt P10635). The series is described as follows: Inhibition of CYP2D6-mediated dextromethorphan metabolite formation in human liver microsomes at 0.3 uM after 8 mins by LC-MS/MS analysis relative to control. It counts as ADME. The conditions noted are these: probe dextromethorphan (metabolite formation). The method, boiled down:
as §2

Series [19] has as its target Cytochrome P450 2C19 (Homo sapiens, UniProt P33261).

Each structure is given as a SMILES string. Bounds are passed on as bounds.

Chain of Cytochrome P450 2C19 (P33261 whole entry): as the sequence (P33261 whole entry) above
Chain of Cytochrome P450 3A4 (P08684 whole entry): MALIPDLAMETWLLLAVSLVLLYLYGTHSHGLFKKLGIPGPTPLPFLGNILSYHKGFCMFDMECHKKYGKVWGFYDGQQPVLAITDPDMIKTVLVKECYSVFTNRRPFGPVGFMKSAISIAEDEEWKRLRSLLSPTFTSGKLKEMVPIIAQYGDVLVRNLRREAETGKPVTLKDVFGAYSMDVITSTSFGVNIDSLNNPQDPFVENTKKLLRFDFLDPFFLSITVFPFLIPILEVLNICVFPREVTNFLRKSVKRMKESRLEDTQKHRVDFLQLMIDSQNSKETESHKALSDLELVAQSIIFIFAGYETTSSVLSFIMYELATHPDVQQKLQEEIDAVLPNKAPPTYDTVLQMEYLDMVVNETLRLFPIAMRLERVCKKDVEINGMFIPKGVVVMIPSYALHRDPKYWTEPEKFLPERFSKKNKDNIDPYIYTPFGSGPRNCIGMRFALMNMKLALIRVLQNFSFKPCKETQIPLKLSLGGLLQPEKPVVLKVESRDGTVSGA
Chain of CYP3A4 (P08684 whole entry): as above
Chain of CYP2D6 (P10635 whole entry): as the sequence (P10635 whole entry) above
Chain of CYP2C9 (P11712 whole entry): as the sequence (P11712 whole entry) above

For the compound `CCN(CC)CCOc1c(I)cc(C(=O)c2c(CCC(C)O)oc3ccccc23)cc1I` (stereo not given), the Drug metabolism entry in [1], in [2] and in series [4] was “metabolite_detected” throughout. The compound also registered a Retention_time in [3] of 13.2 min.

`CCCCc1oc2ccccc2c1C(=O)c1cc(I)c(OCCN(CC)CC)c(I)c1` [AMIODARONE]: the activity at 5 min, 30 µM in series [5] stood at 18.7%; in series [6] (recombinant enzyme), 39%. Also, the inhibition (in general, the relative decrease from the control value, in per cent) at 8 min, 5 µM in [7] was 32.7%.

On to `COc1ccc(CCN2CCC(Nc3nc4ccccc4n3Cc3ccc(F)cc3)CC2)cc1` [ASTEMIZOLE], for which the IC50 (as a rule, the concentration that inhibits the measured activity by half) was more than 30 µM in series [8]; more than 30 µM in series [10]; more than 30 µM in [12]; more than 30 µM in [17]; 13.7 µM in [19]. Further, the inhibition at 8 min, 0.3 µM in [9] was 6%; in series [11] it was -2.7%; in [14], 20.3%; in [15], -0.6%; in [16] it was 1.1%; in [18], 8.5%. For the same compound, the Drug metabolism in [13] is listed as 32 pmol/min. Moreover, the activity at 5 min, 30 µM in [6] (recombinant CYP2J2, probe terfenadine (hydroxylation)) turned out to be 8.3%.
